The target in this assay is metallo-beta-lactamase VIM-2 (Pseudomonas aeruginosa). The assay is described as follows: inhibition of VIM-2 nitrocefin cleavage – biochemical, absorbance, probe candidates and analogs, late-stage follow-up (AID 624079). The conditions noted are these: purified VIM-2, nitrocefin hydrolysis, epi-absorbance. A digest of the protocol: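 Material: purified VIM-2 enzyme; input: 0.132 nM enzyme; timing: 15 min preincubation, 25 min nitrocefin hydrolysis, 25 °C, EDTA stop; technique: hydrolysis product quenching plate fluorescence, 480 nm excitation, 530 nm emission; measure: four-parameter IC50 from OD-converted fluorescence; probe or stimulus: nitrocefin at 60 µM; dosing: dilution series with 60 µM top concentration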

The structures appear in SMILES notation. “And” between values parts separate entries of the source, which are not always exact repeats. Equal entries are not always repeated.

With `CN1CCN(NC(=O)CN2C(=O)/C(=C/c3c(Cl)cccc3Cl)SC2=S)CC1`, the IC50 was 3.98 µM and 4.55 µM.

`CN1CCN(NC(=O)CN2C(=O)/C(=C/c3c(Cl)ccc(Cl)c3Cl)SC2=S)CC1`: the IC50 is 0.548 µM.
